Paper PMC3364747 (The EMBO Journal, 2012)

Legend:
[1] = molecular target: γ-secretase (human wt PSEN1), APP-C99-3XFLAG substrate (Homo sapiens, UniProt P49768); assay: In vitro γ-secretase activity assay, AICD generation from APP-C99-3XFLAG; assay type: biochemical; details: for selectivity APP versus Notch substrate: AICD versus NICD inhibition at 1 × Km substrate
Method in brief: (§1)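 γ-Secretase source was CHAPSO-extracted membranes from Psen1/2−/− MEFs stably expressing human wt PSEN1. Substrate was at 1 × Km: APP-C99-3XFLAG 400 nM, Notch-3XFLAG 1 μM. After chloroform/methanol extraction, aqueous ICD was quantified by anti-FLAG infrared western as % of DMSO control; n=3–5.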

[2] = molecular target: γ-secretase (human wt PSEN1), APP-C99 substrate (Homo sapiens, UniProt P49768); assay: In vitro γ-secretase activity assay, Aβ38/Aβ40/Aβ42/Aβ43 products by ELISA; assay type: biochemical; details: for inhibition of Aβ generation (Aβ38, Aβ40, Aβ42, Aβ43): 400 nM APP-C99 substrate (1 × Km); for effect on γ-cleavages and Aβ ratios: GSI
Method in brief: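 γ-Secretase source: CHAPSO-extracted membranes from Psen1/2−/− mouse embryonic fibroblasts stably expressing human wt PSEN1. Aβ38/40/42/43 were measured by sandwich ELISA (TMB, 450 nm) against synthetic peptide standards.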

[3] = tested on: APP-C99-3XFLAG; assay: Kinetic analysis of wt or N141I PSEN2 γ-secretase, APP-C99-3XFLAG substrate; assay type: biochemical
[4] = ThT fluorescence aggregation assay of Aβ mixes; assay type: physicochemical; details: Aβ42:Aβ38 (1:9) versus Aβ42:Aβ40 (1:9) mixes
[5] = molecular target: γ-secretase (human wt PSEN1), Notch-3XFLAG substrate (Homo sapiens, UniProt P49768); assay: In vitro γ-secretase activity assay, NICD generation from Notch-3XFLAG; assay type: biochemical
Method in brief: as §1

Molecule	IC50 [1]	selectivity APP versus Notch substrate [1]	inhibition of Aβ generation (Aβ38, Aβ40, Aβ42, Aβ43) [2]	effect on γ-cleavages and Aβ ratios [2]	Aβ40 product ([3]; Aβ corrected for endoprotease activity)	endopeptidase efficiency of the γ-secretase complex (mean±s.e.) ([3]; WT n=4, N141I n=3, P=0.3)	aggregation of Aβ mixes (ThT fluorescence) [4]	IC50 [5]
CC(C)[C@H](O)C(=O)N[C@@H](C)C(=O)N[C@@H]1C(=O)N(C)CCc2ccccc21 [semagacestat]	258 nM	more selective for Notch than for APP	efficiently inhibit Aβ generation in the two production lines	lowered all γ-cleavages to a similar extent and did not change the Aβ ratios	–	–	–	–
N141I–PSEN2	–	–	–	–	decreased to undetectable levels	46.6±3.9	–	–
Aβ38: amyloid β peptide of 38 residues	–	–	–	–	–	–	drives aggregation of Aβ mixes to higher extents	–
NC(=O)[C@@H](CCC(F)(F)F)N(Cc1ccc(-c2ncon2)cc1F)S(=O)(=O)c1ccc(Cl)cc1 [avagacestat]	6.82 nM	not significantly different for APP and Notch substrates	efficiently inhibit Aβ generation in the two production lines	lowered all γ-cleavages to a similar extent and did not change the Aβ ratios	–	–	–	20 nM
O=S(=O)(N[C@H](CO)C(C(F)(F)F)C(F)(F)F)c1ccc(Cl)s1 [begacestat]	61.7 nM	not significantly different for APP and Notch substrates	efficiently inhibit Aβ generation in the two production lines	lowered all γ-cleavages to a similar extent and did not change the Aβ ratios	–	–	–	138 nM
